According to ChEMBL document CHEMBL4715843, “NO-releasing STAT3 inhibitors suppress BRAF-mutant melanoma growth” (Eur J Med Chem, 2020):
Calls of active or inactive are those of the source. The rule behind the calls is not given here.

Assays:
[1] = Drug metabolism in pH 7.4 phosphate buffer assessed as nitric oxide release at 100 uM measured after 48 hrs by Griess reagent based colorimetric method
Summary of the method: (§1)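 Compound at 100 µM was held at room temperature in pH 7.4 phosphate buffer with 5 mM DTT and 2% DMSO for 2 or 48 h. Griess reagent was added, and after 30 min absorbance was read at 548 nm. NO release (mol NO/mol compound) was derived from a sodium nitrite calibration curve.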

MOLT-4 = assay: Anticancer activity against human MOLT-4 cells assessed as cell growth inhibition at 10 uM measured after 48 hrs by SRB assay relative to control; assay type: functional; conditions: read-out: GI
Summary of the method: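 NCI 60-cell-line screen. Cells in RPMI with 5% FBS were plated at 5,000–40,000 cells/well by doubling time and preincubated 24 h at 37 °C. Compound was added at a single 10 µM for 48 h, then cells were fixed with cold TCA (10% final) and stained with 0.4% SRB. Absorbance at 515 nm gave percent growth versus untreated control and time-zero cells.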

[2] = Antiproliferative activity against human SB-590885-sensitive MEL1617 cells assessed as reduction in cell viability measured after 48 hrs by MTS assay; assay type: functional, cell-based; conditions: MEL1617, 48 h
Summary of the method: (§2)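 Melanoma lines were grown in RPMI-1640 with Glutamax at 37 °C and 5% CO2. The resistant 451 Lu-R and MEL 1617-R sublines were maintained with 1 µM PLX4720. Cells were incubated with vehicle or inhibitor over a dose range, and viability was read by MTS assay in triplicate.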

[3] = target: T1, Signal transducer and activator of transcription 3 (Homo sapiens, UniProt P40763); assay: Inhibition of STAT3 in human SB-590885-sensitive 451Lu cells assessed as reduction in STAT3 transcriptional activity measured after 12 hrs by Dual-luciferase reporter gene assay
T1 sequence (P40763 whole entry): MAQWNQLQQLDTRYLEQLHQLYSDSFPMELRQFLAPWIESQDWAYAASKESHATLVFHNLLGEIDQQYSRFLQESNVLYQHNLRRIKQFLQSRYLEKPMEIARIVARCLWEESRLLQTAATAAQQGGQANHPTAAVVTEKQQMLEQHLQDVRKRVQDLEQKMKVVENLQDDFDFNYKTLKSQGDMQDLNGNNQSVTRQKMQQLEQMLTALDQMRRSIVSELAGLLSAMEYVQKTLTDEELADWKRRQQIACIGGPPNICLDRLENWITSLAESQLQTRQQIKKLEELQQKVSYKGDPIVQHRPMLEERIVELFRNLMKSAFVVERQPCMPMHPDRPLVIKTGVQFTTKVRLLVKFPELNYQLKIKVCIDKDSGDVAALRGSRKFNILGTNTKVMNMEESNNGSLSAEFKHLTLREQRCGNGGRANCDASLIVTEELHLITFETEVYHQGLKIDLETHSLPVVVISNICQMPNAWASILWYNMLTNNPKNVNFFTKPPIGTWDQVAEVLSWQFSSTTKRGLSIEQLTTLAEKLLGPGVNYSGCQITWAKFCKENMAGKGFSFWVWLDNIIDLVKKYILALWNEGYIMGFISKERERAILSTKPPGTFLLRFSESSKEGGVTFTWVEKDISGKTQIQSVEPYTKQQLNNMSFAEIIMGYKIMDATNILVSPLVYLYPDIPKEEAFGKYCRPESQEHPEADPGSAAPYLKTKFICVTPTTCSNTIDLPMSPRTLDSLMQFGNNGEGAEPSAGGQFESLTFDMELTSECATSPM
Summary of the method: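 Cells co-transfected with inducible STAT3-responsive firefly luciferase and constitutive Renilla luciferase constructs (40:1) using Lipofectamine 3000. After 48 h, dose series in DMSO vehicle applied for 12 h, followed by dual-luciferase readout. Firefly signal normalized to Renilla and compared with untreated cells. Run in triplicate; IC50 taken from dose–response curves.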

[4] = Antiproliferative activity against human SB-590885-sensitive 451Lu cells assessed as reduction in cell viability measured after 48 hrs by MTS assay; assay type: functional; summary of the method: as §2
[5] = Drug metabolism in pH 7.4 phosphate buffer assessed as nitric oxide release at 100 uM measured after 2 hrs by Griess reagent based colorimetric method; summary of the method: as §1
[6] = target: T1, Signal transducer and activator of transcription 3; assay: Inhibition of STAT3 phosphorylation at Y705 residue in human SB-590885-sensitive 451Lu cells measured after 12 hrs by Western blot analysis; conditions: dose 10-25 µM
Summary of the method: (§3)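 451 Lu and MEL 1617 pairs, sensitive and resistant; resistant lines maintained in RPMI with 1 µM PLX4720. Treated with 10 and 25 µM for 12 h versus DMSO. Lysates (60 µg protein, 10% SDS-PAGE) immunoblotted for Ser727- and Tyr705-phospho-STAT3, total STAT3, total PAX3, with actin.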

A-375 [7] = assay: Down regulation of cyclin D1 expression in human A-375 cells measured after 24 hrs by Western blot analysis; assay type: functional, cell-based; conditions: dose 5-50 µM
Summary of the method: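 A375 cells were treated for one night with a dose range of inhibitor, lysed, and Cyclin D1 was detected by western blot.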

A-375 [8] = assay: Cell cycle arrest in human A-375 cells assessed as accumulation at S-phase at 25 uM measured after 24 hrs by […] (reference value: 33.6 to 33.7%); assay type: functional
A-375 [9] = assay: Cell cycle arrest in human A-375 cells assessed as accumulation at G2-phase at 10 uM measured after 24 hrs by […] (reference value: 9.14 to 10.5%); assay type: functional
HFF = assay: Cytotoxicity against HFF assessed as inhibition of cell proliferation by MTS assay; assay type: cell-based, Homo sapiens; conditions: Homo sapiens, HFF; read-out: IC50
[10] = Antiproliferative activity against human SB-590885-resistant 451Lu cells assessed as reduction in cell viability measured after 48 hrs by MTS assay; assay type: functional; conditions: Homo sapiens, 451Lu, 48 h; read-out: IC50; summary of the method: as §2
[11] = target: T1, Signal transducer and activator of transcription 3; assay: Inhibition of STAT3 in human SB-590885-sensitive MEL1617 cells assessed as reduction in PAX3 expression at 10 to 25 uM measured after 12 hrs by Western blot analysis; assay type: cell-based; conditions: dose 10-25 µM; summary of the method: as §3
[12] = target: T1, Signal transducer and activator of transcription 3; assay: Inhibition of STAT3 phosphorylation at Y705 residue in human SB-590885-resistant MEL1617 cells at 10 to 25 uM measured after 12 hrs by Western blot analysis; assay type: cell-based; conditions: dose 10-25 µM; summary of the method: as §3
[13] = target: T1, Signal transducer and activator of transcription 3; assay: Displacement of FAM-labeled 5-GpYLPQTV-NH2 from recombinant GST-tagged STAT3 (unknown origin) preincubated for 30 mins followed by FAM-labeled 5-GpYLPQTV-NH2 addition and measured after 30 mins by fluorescence assay; conditions: for inhibition: time 60.0 min
Summary of the method: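 GST-STAT3 (2 µM) was bound to GST beads for 1 h at 4 °C in PBS with 0.1% β-mercaptoethanol, then washed. Bead slurry was incubated with compound dilutions (2.25% DMSO, duplicate) and FAM-GpYLPQTV-NH2 peptide. Resin was washed by vacuum filtration and fluorescence read at ex 485/em 535 nm. % displacement was set against the no-compound signal; two independent experiments.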

[14] = target: Signal transducer and activator of transcription 6 (Homo sapiens) (UniProt P42226); assay: Inhibition of STAT6 phosphorylation at Y641 residues in human A-375 cells at 50 uM after 20 hrs by Western blotting analysis; assay type: cell-based
Sequence of Signal transducer and activator of transcription 6 (Homo sapiens) (P42226 whole entry): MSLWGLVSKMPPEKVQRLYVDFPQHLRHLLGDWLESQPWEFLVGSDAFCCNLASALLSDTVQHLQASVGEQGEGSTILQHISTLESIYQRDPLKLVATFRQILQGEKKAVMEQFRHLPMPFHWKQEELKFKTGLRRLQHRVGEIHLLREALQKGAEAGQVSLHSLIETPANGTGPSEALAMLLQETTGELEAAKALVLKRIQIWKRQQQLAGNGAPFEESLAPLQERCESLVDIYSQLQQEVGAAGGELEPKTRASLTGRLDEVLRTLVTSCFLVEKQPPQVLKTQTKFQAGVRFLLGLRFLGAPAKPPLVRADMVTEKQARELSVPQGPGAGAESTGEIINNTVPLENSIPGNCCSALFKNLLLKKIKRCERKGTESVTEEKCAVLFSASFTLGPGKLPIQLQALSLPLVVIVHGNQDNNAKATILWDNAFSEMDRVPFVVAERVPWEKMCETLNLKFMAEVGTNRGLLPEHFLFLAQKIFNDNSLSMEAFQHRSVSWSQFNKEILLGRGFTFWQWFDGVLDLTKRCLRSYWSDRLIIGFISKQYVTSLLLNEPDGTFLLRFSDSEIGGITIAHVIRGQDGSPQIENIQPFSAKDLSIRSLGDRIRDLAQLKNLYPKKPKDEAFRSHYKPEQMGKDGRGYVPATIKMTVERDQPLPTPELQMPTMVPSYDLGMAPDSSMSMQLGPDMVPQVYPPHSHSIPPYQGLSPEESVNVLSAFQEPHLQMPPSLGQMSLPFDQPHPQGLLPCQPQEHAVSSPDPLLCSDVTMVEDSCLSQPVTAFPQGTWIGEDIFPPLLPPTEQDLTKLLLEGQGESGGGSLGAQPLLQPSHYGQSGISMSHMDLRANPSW
Summary of the method: (§4)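 A375 cells exposed to a dose range of inhibitor for 20 h (overnight), up to 50 µM; lysates immunoblotted for phospho-STAT1 Y701, phospho-STAT5 Y694 and phospho-STAT6 Y641, with actin and/or vinculin as loading controls.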

[15] = target: Tyrosine-protein kinase JAK2 (Homo sapiens) (UniProt O60674); assay: Inhibition of JAK2 phosphorylation in human A-375 cells at 5 to 50 uM after 12 hrs by Western blotting analysis; assay type: cell-based; conditions: dose 5-50 µM
Sequence of Tyrosine-protein kinase JAK2 (Homo sapiens) (O60674 whole entry): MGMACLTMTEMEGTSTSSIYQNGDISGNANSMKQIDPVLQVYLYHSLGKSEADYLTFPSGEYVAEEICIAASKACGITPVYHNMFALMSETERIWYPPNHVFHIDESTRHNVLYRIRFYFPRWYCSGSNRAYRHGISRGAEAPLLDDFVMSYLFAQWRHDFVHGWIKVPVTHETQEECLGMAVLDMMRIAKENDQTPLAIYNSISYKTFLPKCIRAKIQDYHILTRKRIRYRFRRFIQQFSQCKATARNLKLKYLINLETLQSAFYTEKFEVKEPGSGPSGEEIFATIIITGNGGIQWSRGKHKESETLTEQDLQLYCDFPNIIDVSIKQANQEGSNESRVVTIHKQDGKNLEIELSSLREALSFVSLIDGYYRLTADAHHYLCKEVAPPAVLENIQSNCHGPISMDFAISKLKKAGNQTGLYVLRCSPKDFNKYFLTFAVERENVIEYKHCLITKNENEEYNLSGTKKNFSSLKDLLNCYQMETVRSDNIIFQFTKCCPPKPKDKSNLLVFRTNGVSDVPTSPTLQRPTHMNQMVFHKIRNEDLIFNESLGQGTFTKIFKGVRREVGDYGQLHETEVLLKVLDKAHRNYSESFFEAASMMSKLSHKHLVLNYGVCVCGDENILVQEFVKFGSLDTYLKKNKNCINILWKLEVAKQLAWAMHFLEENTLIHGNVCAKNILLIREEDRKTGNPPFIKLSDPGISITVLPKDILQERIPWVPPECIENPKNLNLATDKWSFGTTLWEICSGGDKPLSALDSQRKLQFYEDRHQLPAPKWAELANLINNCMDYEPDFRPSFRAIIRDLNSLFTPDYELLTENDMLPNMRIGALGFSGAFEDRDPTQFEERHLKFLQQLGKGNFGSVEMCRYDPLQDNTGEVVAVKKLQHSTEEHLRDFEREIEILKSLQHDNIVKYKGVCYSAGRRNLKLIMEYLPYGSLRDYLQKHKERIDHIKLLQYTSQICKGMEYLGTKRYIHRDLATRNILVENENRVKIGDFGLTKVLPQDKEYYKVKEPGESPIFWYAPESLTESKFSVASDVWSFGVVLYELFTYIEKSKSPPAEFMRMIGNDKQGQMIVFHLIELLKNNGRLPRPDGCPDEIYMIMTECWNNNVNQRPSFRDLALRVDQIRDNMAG
Summary of the method: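 A375 cells were treated with 0, 5, 10 or 25 µM overnight (methods state 12 h) in RPMI-1640 with Glutamax. Lysates (60 µg protein) were run on 10% SDS-PAGE and immunoblotted for phospho-JAK2 or phospho-ERK1/2, with actin and/or vinculin as loading controls; performed twice.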

[16] = target: T1, Signal transducer and activator of transcription 3; assay: Inhibition of STAT3 phosphorylation at S727 residue in human SB-590885-sensitive MEL1617 cells at 10 to 25 uM measured after 12 hrs by Western blot analysis; assay type: cell-based; conditions: dose 10-25 µM; summary of the method: as §3
A-375 [17] = assay: Cell cycle arrest in human A-375 cells assessed as accumulation at S-phase at 10 uM measured after 24 hrs by […] (reference value: 33.6 to 33.7%); assay type: functional
[18] = target: Signal transducer and activator of transcription 5A (Homo sapiens) (UniProt P42229); assay: Inhibition of STAT5 phosphorylation at Y694 residues in human A-375 cells at 50 uM after 20 hrs by Western blotting analysis; assay type: cell-based; summary of the method: as §4
Sequence of Signal transducer and activator of transcription 5A (Homo sapiens) (P42229 whole entry): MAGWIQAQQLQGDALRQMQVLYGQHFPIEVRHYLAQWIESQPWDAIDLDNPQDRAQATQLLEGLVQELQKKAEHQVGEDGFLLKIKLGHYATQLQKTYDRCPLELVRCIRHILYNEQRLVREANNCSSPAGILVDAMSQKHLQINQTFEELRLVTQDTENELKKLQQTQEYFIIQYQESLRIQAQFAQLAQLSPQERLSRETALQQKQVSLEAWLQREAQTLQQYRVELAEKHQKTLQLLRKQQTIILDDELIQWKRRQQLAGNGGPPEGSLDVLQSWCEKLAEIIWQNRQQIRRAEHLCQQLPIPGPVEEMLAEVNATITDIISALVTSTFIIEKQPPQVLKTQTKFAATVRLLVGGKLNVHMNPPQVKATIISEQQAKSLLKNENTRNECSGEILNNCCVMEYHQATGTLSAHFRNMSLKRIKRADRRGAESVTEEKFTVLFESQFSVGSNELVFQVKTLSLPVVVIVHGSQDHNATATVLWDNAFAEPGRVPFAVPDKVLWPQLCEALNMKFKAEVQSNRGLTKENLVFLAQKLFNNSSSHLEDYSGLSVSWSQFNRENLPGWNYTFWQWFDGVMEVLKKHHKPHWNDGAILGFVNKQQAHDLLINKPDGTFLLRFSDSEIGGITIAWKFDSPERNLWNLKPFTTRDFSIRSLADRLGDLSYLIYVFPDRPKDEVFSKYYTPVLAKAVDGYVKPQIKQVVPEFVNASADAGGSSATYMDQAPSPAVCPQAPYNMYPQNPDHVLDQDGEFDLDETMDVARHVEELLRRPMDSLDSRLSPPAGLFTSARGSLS

[19] = Antiproliferative activity against human SB-590885-resistant MEL1617 cells assessed as reduction in cell viability measured after 48 hrs by MTS assay; assay type: functional, cell-based; conditions: Homo sapiens, MEL1617, 48 h; read-out: IC50; summary of the method: as §2

Row | SMILES | Drug metabolism [1] [%] | inhibition of growth at 10 µM (MOLT-4) [%] | IC50 [2] [µM] | IC50 [3] [µM] | IC50 [4] [µM] | Drug metabolism [5] [%] | inhibition [6] | Activity (A-375 [7]) | Activity (A-375 [8]) [%] | Activity (A-375 [9]) [%] | IC50 (HFF) [µM] | IC50 [10] [µM] | inhibition [11] | inhibition [12] | IC50 [13] [µM] | inhibition [13] | inhibition [14] | inhibition [15] | inhibition [16] | Activity (A-375 [17]) [%] | also measured
1 | C=CCn1c(SCC(=O)Nc2ccc(/C(C)=N\O)cc2)nnc1-c1cc(-c2ccc(Cl)cc2)nc2ccccc12 | 30 | 100 | 46.1 | 7.9 | 11.3 | 15 | Dose-dependent effect | Dose-dependent effect | 21.4 | 14.9 | 200 | 47 | Active | Active | 0.25 | Dose-dependent effect | inactive | inactive | Active | 24.9 | inhibition [18]: inactive; IC50 [19]: 54.1 µM
2 | C=CCn1c(SCC(=O)Nc2ccc(/C(C)=N\O)cc2)nnc1-c1cc(-c2ccccc2)nc2ccccc12 | 30 | 76 | 8.4 | 6.3 | 1.77 | 15 | Dose-dependent effect | Dose-dependent effect | 12.3 | 14.9 | 54.4 | 7.8 | Active | Active | 0.32 | Dose-dependent effect | inactive | inactive | Active | 18.8 | inhibition [18]: inactive; IC50 [19]: 10.8 µM
